# Reference: ChEMBL document CHEMBL4513216, “Probing the Open Global Health Chemical Diversity Library for Multistage-Active Starting Points for Next-Generation Antimalarials” (ACS Infect Dis, 2020)
# Test: Toxicity liver stage against HepG2, at 10uM
# Assay type: cell-based
# Set-up: test concentration 10 uM, cell line HepG2-A16-CD81EGFP
# Details: human, HepG2-A16-CD81EGFP cells; read-out: INHIBITION
# How it was run: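 Uninfected HepG2-A16-CD81EGFP cells, 3 × 10^3 per well, 1536-well, plated on prespotted compound at 10 μM final, parasite-free screening media added to match infected plates; puromycin 10 μM positive, DMSO 0.5% negative; run in parallel with 48 h PbLuc assay at 37 °C, 5% CO2; viability by CellTiter-Glo luminescence, normalized to controls.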
row,Structure (SMILES),cytotoxicity at 10 µM [%]
1,CC(C)(C)NC(=O)CN1CCCN(c2ccc(C#N)cn2)CC1,-4.31
2,Cc1[nH]ncc1CCCNC(=O)Nc1ccc(C#N)cc1,1.8
3,CCCn1cnc2c1CN(S(=O)(=O)Cc1ccccc1)[C@H](C(=O)OC)C2,-4.84
4,F[C@@H]1CN(Cc2ccccc2)C[C@@H]1OCc1nc2ccccc2[nH]1,4.61
5,O=C([C@@H]1Cc2[nH]cnc2CN1Cc1cc2ccccc2o1)N1CCCC1,2.23
6,Cc1ccc(-c2cn3c(n2)CO[C@@H](CNCc2nccn2C)C3)cc1,-10.6
7,CCCNc1ccc(C(=O)NCCc2ccc(Cl)cc2)cn1,-1.05
8,O=c1n(Cc2ccc(F)cc2)nc2ncccn12,-8.18
9,CCCn1cnc2c(cnn2-c2cccc(C)c2C)c1=O,-8.17
10,CC(C)C(=O)N1CCc2nc(C(=O)Nc3cccnc3)sc2CC1,12.5
11,O=C(NCc1ccco1)[C@H]1C[C@H]2OCC[C@H]2N(C(=O)c2ccnnc2)C1,-10.3
12,CS(=O)(=O)NC[C@@H]1OC[C@H]2CN(C(=O)c3cnccn3)CC[C@H]21,2.98
13,CCN1C(=O)C2(CCOCC2)c2cc(NC(=O)c3cc(C)n[nH]3)ccc21,-2.49
14,CS(=O)(=O)N1CCC2(COCc3cnc(-c4ccccc4)nc32)C1 (configuration not stated),1.22
15,Cc1cc(O)c(OCC(=O)/N=c2\[nH]c(C)c(C)s2)cn1,8.6
16,OCCNc1nc(Nc2ccccc2)c2nccnc2n1,3.72
17,COc1ccc2nnc(C(=O)NC3CCCC3)nc2c1,6.17
18,CCn1cc(CN(C)S(=O)(=O)c2ccc(Cl)cc2)cn1,3.77
19,CCOc1cccc(NC(=O)c2cc[nH]n2)n1,3.51
20,COCC(=O)Nc1ccc(C)cc1-c1nc(C2CC2)no1,-3.67
21,COc1ncccc1CNCc1cnc(N2CCOCC2)nc1,2.38
22,Cn1cc(NC(=O)N2CCCC2c2cccnc2)ccc1=O (configuration not stated),-3.73
23,O=C(NCC1CC1)c1ccc(NC(=O)c2ccco2)cc1,7.91

row,Structure (SMILES),cytotoxicity at 10 µM [%]
1,COc1ccc(OC)c(-c2csc(-c3cccc(C(=O)O)c3)n2)c1,3.75
2,CCc1nc(CN2CCCN(C(=O)c3cccn3C)CC2)cs1,3.41
3,CCOc1ccnc(N2CCCN(c3nc(C4CC4)ns3)CC2)n1,6.97
4,CCn1ccnc1CN1CCN(c2ncnc3ccccc23)CC1,-1.8
5,Cc1cc(CNC(=O)N2CCc3ccccc32)on1,-3.57
6,O=C(CCCc1ccccn1)N1CCC(n2cccc2)CC1,4.59
7,CCc1cnc(N2CCN(CC(=O)Nc3c(C)n[nH]c3C)CC2)s1,-2.69
8,Cc1ccc(S(=O)(=O)NC(=O)COc2cccc(C#N)c2)c(C)c1,3.73
9,Cc1cccc(Nc2c(C#N)c(=O)n(C)c(=O)n2C)c1,-7.48
10,Fc1cccc(-n2cccn2)c1NCc1nnc(C2CC2)o1,-5.48
11,CS(=O)(=O)NCC1CCCN(C(=O)Nc2ccccc2N2CCCC2)C1 (configuration not stated),-139
12,CNS(=O)(=O)c1ccc(CCC(=O)NCc2cccc(OC)c2)cc1,-148
13,COc1ncnc(N)c1CNCC(C)SC (configuration not stated),-0.554
14,COc1ccc(N(C(=O)Cc2ccc(C)nc2)C(C)C)cc1F,0.854
15,O=C1CC(CNc2cncc(Cl)n2)c2ccccc2N1 (configuration not stated),-0.99
16,CCC1CN(c2cnn(-c3ccccc3)c(=O)c2Cl)CCO1 (configuration not stated),-17.4
17,CCCN(CCC)S(=O)(=O)NCCc1cc(C)ccc1OC,7.75
18,COC(=O)c1cnc(/C=C/c2ccc(C(=O)O)cc2)s1,2.56
19,COc1c(C)cnc(CNC(=O)CCOCC(C)C)c1C,-4.44
20,Cc1cc(CNC(=O)c2cc(C(C)C)n(C)n2)ccc1S(C)(=O)=O,-3.11
21,COCCN(CCN(C)C)C(=O)NC1CCc2ccccc2C1 (configuration not stated),-5.17
22,Cc1ccccc1C(NC(=O)CNC(=O)c1ccoc1C)C(C)C (configuration not stated),2.74
23,CCc1cnc(NC(=O)NC2CCN(C3CCCC3)CC2)s1,-7.27

row,Structure (SMILES),cytotoxicity at 10 µM [%]
1,Cc1cccc(CC(=O)Nc2cccnc2N2CCC(CO)CC2)c1,-2.23
2,O=C(CNc1ccc(OC2CCOC2)cc1)NCc1ccc(F)cc1 (configuration not stated),3.4
3,CC(=O)c1cccc(NCC(=O)NC(N)=O)c1,2.54
4,Cn1cc(-c2csc(N3CCOCC3)n2)cn1,0.469
5,Cc1csc2ncc(-c3ccnc(N4CCCC4)n3)c(=O)n12,-13.2
6,CCOC(=O)N1CCC2(CC1)N=C(CCC(C)C)NC2=O,-6.55
7,Cc1ccnc(N2CCN(C3CCS(=O)(=O)C3)CC2)n1 (configuration not stated),-2.71
8,COc1ccccc1[C@@H]1CN(Cc2cnc(N(C)C)nc2)C[C@H]1C(=O)O,-3.89
9,COCCC1(CO)CCCN(Cc2ccc(C#N)cc2)C1 (configuration not stated),-156
10,CC(C1CCN(Cc2ccccc2OC(F)F)CC1)N1CCOCC1 (configuration not stated),-7.4
11,O=c1[nH]c2ccccc2cc1CN(Cc1ccccn1)CC1CCCO1 (configuration not stated),-4.84
12,CC(O)C1CCN(C(=O)Nc2nc(-c3ccccc3)ns2)CC1 (configuration not stated),-135
13,COc1cc2[nH]c(=O)c(CN3CCC[C@@H]3C(N)=O)cc2c(OC)c1OC,-6.84
14,Cc1nc(C(C)C)sc1C(=O)NCCSc1ccccn1,3.76
15,Cc1cc(C(=O)N2CCC3(CCC(=O)N(CC(N)=O)C3)CC2)ccc1O,-7.5
16,CC(NC(=O)c1cc2n(n1)CCCN(C)C2)c1cn2ncsc2n1 (configuration not stated),-6.73
17,NC(=O)CCn1cc(CNCCCc2ccncc2)c2ccccc21,7.28
18,Cc1ccc(NC(=O)N2CCCC(O)(CO)CC2)cc1Cl (configuration not stated),1.96
19,COc1ncccc1-c1cc(C(=O)NC2CC2)ccn1,-11.8
20,OCC(CO)N1CCC(c2nnc(Cn3ccnc3)n2C2CC2)CC1,-4.36
21,O=C1OCCN1Cc1nc(C2(c3ccc(F)cc3)CCOC2)no1 (configuration not stated),-5.22
22,COc1ccc(OC)c(C2CCN(C3CCOCC3)C2)c1 (configuration not stated),-6.28
23,Cn1ccnc1-c1ccc(NCc2cn3c(n2)SCC3)nn1,-0.641

row,Structure (SMILES),cytotoxicity at 10 µM [%]
1,CCN(CC)C(CNCc1ccc(OC)c(F)c1)c1ccco1 (configuration not stated),15.2
2,NC(=O)N1CCCC(C(=O)NCc2noc(Cc3ccccc3)n2)C1 (configuration not stated),2.4
3,CCOCC(=O)N1CCc2c(ncnc2N2CCOCC2)C1,-6.63
4,O=C(N1CCOCC1)N1CCCC1c1nc(-c2ccccn2)no1 (configuration not stated),10.7
5,CC(=O)NC1CC(C)(C)Cc2c1cnn2-c1cccc(F)c1 (configuration not stated),-144
6,C=C(C)COc1ccccc1NC(=O)N1CCOCC1CO (configuration not stated),-4.1
7,CCC(NC(=O)c1cnc(N(C)C)nc1C)c1ccc(S(C)(=O)=O)cc1 (configuration not stated),-3.5
8,COCCCN1CC2(CCCN(c3ncnc4[nH]ccc34)C2)CCC1=O (configuration not stated),-4.67
9,CN(C)C(=O)Cc1ccc(NC(=O)NC2CCCCC2)cc1,-11.3
10,O=C(c1cc(COc2ccc3c(c2)OCO3)[nH]n1)N1CC=CC1CO (configuration not stated),-6.49
11,CC(NC(=O)NCc1ccccn1)c1ccc2c(c1)CCC(=O)N2 (configuration not stated),7.47
12,COc1ccccc1C(C)N(C)Cc1nc2c(cnn2C)c(=O)[nH]1 (configuration not stated),-9.1
13,CC(c1nc(C2CC2)no1)N1CCN(CCN2CCCC2=O)CC1 (configuration not stated),-10.9
14,Cc1ccc(N2CCCN(C(=O)C3CCCO3)CC2)nn1 (configuration not stated),-11.1
15,Cc1nc(CC(=O)N2CCc3nnc(N(C)C)cc3C2)cs1,-7.07
16,COc1cc(C)nc(N2CCN(C(=O)CSC)CC2)n1,-6.42
17,Cc1cnn(CCNCc2csc(-c3ccsc3)n2)c1,-6.75
18,CC(C)Oc1ncccc1CNC(=O)N1CCC(n2cccc2)CC1,3.48
19,O=C(Nc1ccccc1F)C1=NN(c2ccccc2)C(=O)CN1,-13.2
20,CC(Cn1cccn1)NC(=O)NCCc1cccs1 (configuration not stated),-15.3
21,c1csc(-c2noc(CN3CCCC3Cn3cccn3)n2)c1 (configuration not stated),-12.7
22,CCN(Cc1cccc2c1OCO2)C(=O)Nc1ccccn1,-21.7
23,Cc1cc(NC(=O)CN2CCC(N3CCNC3=O)CC2)on1,2.99

row,Structure (SMILES),cytotoxicity at 10 µM [%]
1,CCN(CC)CC(=O)N1CCCCC1c1nc(C)cs1 (configuration not stated),-5.78
2,COc1cc(CNC(=O)Nc2nnc(C(C)C)s2)ccn1,-8.24
3,O=C(c1cn(-c2ccc(F)cc2)nn1)N1CCCC(n2cccn2)C1 (configuration not stated),-3.56
4,CN(CCc1ccncc1)CC1CCCN1c1cccnn1 (configuration not stated),1.09
5,O=C(NCCCn1ccnc1)NCC(c1ccco1)N1CCCCC1 (configuration not stated),5.71
6,CCOc1ccc(OCC(O)CN2CCN(S(C)(=O)=O)CC2)cc1 (configuration not stated),-36.8
7,Cc1cnn(CC2CCCN2C(=O)c2csc(-c3nnc[nH]3)n2)c1 (configuration not stated),-2.94
8,Cc1cccc(C(=O)N2C[C@@H](OCc3ccncc3)[C@@H]3OCCC[C@@H]32)n1,-5.06
9,COCc1nn(C)c2c1CN(Cc1cnn(C)c1)CC2,1.64
10,COc1ccc2c(c1)C1(CCN(Cc3cnn(C)c3)CC1)N(C)CC2,-136
11,CCN(C)c1ncnc2c1CCN(C(=O)c1cnccn1)CC2,-1.86
12,O=C(NCc1ccco1)[C@H]1CC[C@@H]2[C@@H](CCN2Cc2cccnc2)O1,-3.68
13,CN(C)CCN1C(=O)C[C@@H]2[C@@H]1CCN2S(=O)(=O)c1ccccc1,-7.52
14,CCN(C)c1ncnc2c1CCN(C(=O)NCc1cccnc1)CC2,-126
15,COCCO[C@H]1CCN(Cc2ccsc2)[C@H]1Cc1cccnc1,-2.57
16,O=C(c1ccncc1)N1CC[C@H]2[C@H]1CCN2S(=O)(=O)C1CC1,-126
17,Fc1cnc(N2CCCn3c(nnc3Cn3ccnc3)C2)nc1,-140
18,COc1ccc(Cl)cc1CN(C)CC(=O)Nc1ccnn1C(C)C1CC1 (configuration not stated),4.85
19,CCNc1nc2cn(-c3cccc(OC)c3)c(=O)c-2c[nH]1,8.65
20,CCNc1nc2cn(-c3ccc(Cl)cc3)c(=O)c-2c[nH]1,7.67
